Data on three compounds can be found in ChEMBL document CHEMBL4316617, “Inhibition of the FAD containing ER oxidoreductin 1 (Ero1) protein by EN-460 as a strategy for treatment of multiple myeloma” (Bioorg Med Chem, 2019).

In data set [1] the test system is U-266. In words: Cytotoxicity against human U266 cells assessed as reduction in cell viability measured after 72 hrs by MTT assay. Format: functional, cell-based. The conditions noted are these: U-266, 72 h. In a few lines: (§1)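 MM cell lines exposed to compound for 72 h. MTT (50 μl of 2 mg/ml) added for 4 h, formazan dissolved in DMSO, absorbance read at 570 nm. IC50 calculated; mean ± SD of 3 independent experiments.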

The next data set deals with MM1.S. In words: Cytotoxicity against human MM1S cells assessed as reduction in cell viability measured after 72 hrs by MTT assay. In kind it is functional, cell-based. In a few lines: as §1
The nature of data set [2]: Solubility of the compound in pH 7.4 phosphate buffered saline. In kind it is physicochemical. The conditions noted are these: buffer.
Data set [3] is described as follows: Solubility of the compound at >200 uM. Format: physicochemical.
Data set [4] concerns T1, ERO1-like protein alpha (Homo sapiens), Q96HE7 [C104A,C131A,C166A].
T1 sequence (whole entry): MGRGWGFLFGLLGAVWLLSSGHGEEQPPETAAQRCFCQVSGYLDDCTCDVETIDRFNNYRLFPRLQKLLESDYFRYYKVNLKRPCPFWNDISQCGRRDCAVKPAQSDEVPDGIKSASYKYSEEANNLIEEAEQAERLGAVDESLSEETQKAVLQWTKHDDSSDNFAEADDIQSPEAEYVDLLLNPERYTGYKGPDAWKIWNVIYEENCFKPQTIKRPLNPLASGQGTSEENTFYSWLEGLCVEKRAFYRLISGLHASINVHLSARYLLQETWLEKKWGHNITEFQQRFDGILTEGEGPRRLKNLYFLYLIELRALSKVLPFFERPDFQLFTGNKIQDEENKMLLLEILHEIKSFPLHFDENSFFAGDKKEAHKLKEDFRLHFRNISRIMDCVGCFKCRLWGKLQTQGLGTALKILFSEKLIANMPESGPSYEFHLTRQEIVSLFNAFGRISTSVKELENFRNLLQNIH
Put plainly: (§2) Inhibition of recombinant human Ero1Lalpha C104A/C131A/C166A triple mutant (22 to 468 residues) expressed in Escherichia coli BL21(DE3)-RIL measured after 30 mins by Amplex red dye based fluorescence assay.

In data set [5] the target is T2, ERO1-like protein alpha (Homo sapiens, UniProt Q96HE7, C104A/C131A/C166A). The description is as §2.
The subject of data set [6] is T1, ERO1-like protein alpha (Homo sapiens), Q96HE7 [C104A,C131A,C166A]. In words: Binding affinity to recombinant human Ero1Lalpha C104A/C131A/C166A triple mutant (22 to 468 residues) expressed in Escherichia coli BL21(DE3)-RIL assessed as melting temperature at 20 uM by SYPRO orange protein gel staining based differential scanning fluorimetry (reference value: 53.15 +/- 0.15 degreeC).

Data set [7] concerns the target Protein disulfide-isomerase (Homo sapiens) (UniProt P07237). In words: Binding affinity to recombinant human His-tagged PDI (18 to 479 residues) expressed in Escherichia coli assessed as melting temperature at 20 uM by SYPRO orange protein gel staining based differential scanning fluorimetry (reference value: 58.86 +/- 0.12 degreeC).
Data set [8] has as its target T3, Amine oxidase [flavin-containing] A (Homo sapiens, UniProt P21397).
T3 sequence (P21397 whole entry): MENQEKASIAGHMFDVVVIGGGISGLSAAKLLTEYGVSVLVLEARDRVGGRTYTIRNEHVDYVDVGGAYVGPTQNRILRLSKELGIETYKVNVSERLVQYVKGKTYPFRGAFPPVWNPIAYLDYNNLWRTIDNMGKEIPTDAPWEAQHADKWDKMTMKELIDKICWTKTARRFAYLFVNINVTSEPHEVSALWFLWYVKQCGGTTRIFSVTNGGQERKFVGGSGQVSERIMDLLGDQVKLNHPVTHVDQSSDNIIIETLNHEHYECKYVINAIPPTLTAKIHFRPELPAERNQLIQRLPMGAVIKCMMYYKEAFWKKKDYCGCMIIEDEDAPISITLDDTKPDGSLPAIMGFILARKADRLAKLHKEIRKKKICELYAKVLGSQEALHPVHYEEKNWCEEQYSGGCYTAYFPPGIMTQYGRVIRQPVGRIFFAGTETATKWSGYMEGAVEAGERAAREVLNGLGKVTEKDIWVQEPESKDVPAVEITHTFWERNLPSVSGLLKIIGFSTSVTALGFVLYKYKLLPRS
Put plainly: Inhibition of MAOA (unknown origin) using kynuramine as substrate. In a few lines: (§3)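 Purchased MAO-A or MAO-B activity measured as kynuramine metabolism, with fluorescence read at Ex 310/Em 380 nm. IC50 fitted, N = 2.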

The target of data set [9] is Lysine-specific histone demethylase 1A (Homo sapiens, UniProt O60341). Put plainly: Inhibition of recombinant human LSD1 using ARTK(diMethyl)QTARKSTGGKAPRKQLAPRKQLA as substrate measured after 30 mins by ADHP/horseradish peroxidase coupled fluorescence assay. In a few lines:
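LSD-1 activity measured with a commercial kit following the manufacturer's instructions. IC50 fitted, N = 2.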

The test system of data set [10] is U-266. Put plainly: Induction of endoplasmic reticulum stress in human U266 cells assessed as increase in eIF2alpha phosphorylation measured after 2 to 8 hrs by Western blot analysis. In kind it is functional, cell-based. Summed up:
(§4)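 U266 cells treated with compound or DMSO for 2, 4 and 8 h. Lysates resolved on 8–10% SDS-PAGE and transferred to PVDF. Blocked in 5% milk/TBST, probed overnight at 4 °C for p-eIF2α, ATF4 and ATF6 (this antibody detects full-length ATF6 only), with β-actin as loading control. Chemiluminescent detection; n = 3.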

Data set [11] has as its target T2, ERO1-like protein alpha. In words: Inhibition of recombinant human Ero1Lalpha C104A/C131A/C166A triple mutant (22 to 468 residues) expressed in Escherichia coli BL21(DE3)-RIL using human PDI as substrate measured after 30 mins by Amplex red dye based fluorescence assay.
Data set [12] has as its system U-266. Put plainly: Induction of apoptosis in human U266 cells at 12.5 to 50 uM measured after 18 hrs by Annexin V-FITC/propidium iodide staining based flow cytometry. In kind it is functional, cell-based. Summed up: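 U266 cells treated with compound or DMSO vehicle for 18 h, washed in ice-cold PBS, then stained with Annexin V-FITC/PI in binding buffer for 15 min at 37 °C in the dark. At least 10,000 cells analysed by flow cytometry. Mean ± SD, n = 3 independent experiments.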

Data set [13] concerns U-266. In words: Induction of endoplasmic reticulum stress in human U266 cells assessed as increase in ATF4 level measured after 2 to 8 hrs by Western blot analysis. In kind it is functional, cell-based. In a few lines:
as §4

Data set [14] has as its system T1, ERO1-like protein alpha (Homo sapiens), Q96HE7 [C104A,C131A,C166A]. Put plainly: Competitive inhibition of recombinant human Ero1Lalpha C104A/C131A/C166A triple mutant (22 to 468 residues) expressed in Escherichia coli BL21(DE3)-RIL using varying levels of human PDI as substrate by Lineweaver-burk plot analysis.
Data set [15] deals with T4, Amine oxidase [flavin-containing] B (Homo sapiens, UniProt P27338).
T4 sequence (P27338 whole entry): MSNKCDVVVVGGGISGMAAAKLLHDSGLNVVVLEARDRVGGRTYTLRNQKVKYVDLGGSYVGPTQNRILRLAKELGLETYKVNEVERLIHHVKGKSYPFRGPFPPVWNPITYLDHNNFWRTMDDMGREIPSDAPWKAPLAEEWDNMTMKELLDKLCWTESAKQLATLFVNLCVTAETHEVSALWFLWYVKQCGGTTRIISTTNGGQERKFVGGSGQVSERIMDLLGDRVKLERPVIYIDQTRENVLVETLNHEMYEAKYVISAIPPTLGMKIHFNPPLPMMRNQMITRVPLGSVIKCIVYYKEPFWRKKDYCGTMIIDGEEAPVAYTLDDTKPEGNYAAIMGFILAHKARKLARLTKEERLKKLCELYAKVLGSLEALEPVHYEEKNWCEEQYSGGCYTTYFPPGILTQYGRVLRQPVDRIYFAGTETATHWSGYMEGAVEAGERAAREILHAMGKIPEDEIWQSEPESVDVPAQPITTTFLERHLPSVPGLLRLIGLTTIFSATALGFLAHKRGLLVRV
In words: Inhibition of MAOB (unknown origin) using kynuramine as substrate. Summed up:
as §3

Data set [16] relates to U-266. In words: Induction of endoplasmic reticulum stress in human U266 cells assessed as reduction in full length ATF6 measured after 2 to 8 hrs by Western blot analysis. In kind it is functional, cell-based. Summed up:
as §4

A further data set relates to PBMC. Put plainly: Cytotoxicity against PBMC (unknown origin) assessed as cell death. In kind it is cell-based.

pIC50: −log10 of the molar value. Activity calls are given as the source filed them. The calls are words filed in the database; no cut-off is given here.

Sequence of Protein disulfide-isomerase (Homo sapiens) (P07237 18-508 limits assumed): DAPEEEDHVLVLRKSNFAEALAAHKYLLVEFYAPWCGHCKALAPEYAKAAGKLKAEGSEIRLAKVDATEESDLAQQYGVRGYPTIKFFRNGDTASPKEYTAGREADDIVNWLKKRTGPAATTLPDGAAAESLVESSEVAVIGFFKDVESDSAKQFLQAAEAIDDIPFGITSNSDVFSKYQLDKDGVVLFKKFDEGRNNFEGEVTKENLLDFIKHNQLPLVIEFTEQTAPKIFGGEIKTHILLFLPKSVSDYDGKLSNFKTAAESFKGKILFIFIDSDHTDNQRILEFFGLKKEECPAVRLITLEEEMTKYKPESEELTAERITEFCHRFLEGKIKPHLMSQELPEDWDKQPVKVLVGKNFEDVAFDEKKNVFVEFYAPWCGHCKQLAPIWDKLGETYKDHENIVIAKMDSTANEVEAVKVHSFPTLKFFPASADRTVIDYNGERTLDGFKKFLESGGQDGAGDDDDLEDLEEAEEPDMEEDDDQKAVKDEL

Take `[N-]=[N+]=Nc1ccc(-c2ccc(/C=C3/C(=O)N(c4ccc(Cl)c(C(=O)O)c4)N=C3C(F)(F)F)o2)cc1`: the results for the negative-log IC50 (pIC50) with U-266 [1] and in the data set on MM1.S were 5.15 and 4.76, respectively. For the same compound, in data set [2], the solubility result is on record as “Insoluble”.

In the case of `[N-]=[N+]=Nc1cccc(-c2ccc(/C=C3/C(=O)N(c4ccc(Cl)c(C(=O)O)c4)N=C3C(F)(F)F)o2)c1`, the pIC50 is 4.83 in the data set on U-266 [1], 4.91 at ERO1-like protein alpha [5] and 4.73 with MM1.S. The solubility entry in data set [3] is “Insoluble”. Moreover, the inhibition entry in data set [4] was “Dose-dependent effect”. For the same compound, the Tm in data set [6] came to 59.8 °C; in data set [7] it was 57.7 °C.

Take `O=C(O)c1cc(N2N=C(C(F)(F)F)/C(=C/c3ccc(-c4ccccc4)o3)C2=O)ccc1Cl`: the pIC50 in data set [8] is 5.10; with U-266 [1], 5.00; in data set [9], 5.38; on ERO1-like protein alpha [11], 4.66; at ERO1-like protein alpha [5], 4.89; in data set [15], 4.51. For the same compound, the pIC50 in the data set with MM1.S was 4.83. Further, in [3], the solubility result was “Insoluble”. For the same compound, the outcome with U-266 [10], with U-266 [12], in the data set with U-266 [13] and with U-266 [16] was Active. In addition, the inhibition entry in [4] was “Dose-dependent effect”. Also, in data set [14], the inhibition entry is “Active”. Further, in the data set on PBMC, the Activity result is “Toxic”. Further, the Tm in data set [6] came out at 55.9 °C; in data set [7] it was 59.2 °C.
